The text below walks through data of ChEMBL document CHEMBL5257036, “Benzophenone-nucleoside derivatives as telomerase inhibitors: Design, synthesis and anticancer evaluation in vitro and in vivo” (Eur J Med Chem, 2016).

What is called IC50 is the concentration that inhibits the measured activity by half. Read a low IC50 as inhibition by little substance.

The test system of one test is HeLa. As to the kind of experiment: Antiproliferative activity against human HeLa cells measured after 48 hrs by MTT assay. Format: functional, cell-based. In a few lines: (§1)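 Cells grown to log phase in RPMI 1640 with 10% FBS, seeded at 3 × 10⁴ cells/mL, and preincubated 24 h at 37 °C, 5% CO₂. Compounds were added at pre-set concentrations to 6 wells each, with doxorubicin as reference, and exposed for 48 h. MTT was then added and absorbance read at 570 nm.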

For a further test, the system named is SMMC-7721. The test can be described thus: Antiproliferative activity against human SMMC-7721 cells measured after 48 hrs by MTT assay. Format: functional, cell-based. Conditions: SMMC-7721, 48 h. In a few lines: as §1
(Tetrazolium dyes change colour on reduction, which living cells bring about.)

Another test has as its system HepG2. The test can be described thus: Antiproliferative activity against human HepG2 cells measured after 48 hrs by MTT assay. Format: functional, cell-based. Conditions: HepG2, 48 h. In a few lines:
as §1

For a further test, the system named is SGC-7901. The test can be described thus: Antiproliferative activity against human SGC-7901 cells measured after 48 hrs by MTT assay. Format: functional, cell-based. Conditions: SGC-7901, 48 h. In outline:
as §1

Test [1] addresses Telomerase reverse transcriptase (Homo sapiens, UniProt O14746). As to the kind of experiment: Inhibition of telomerase activity in human SGC-7901 cells incubated for 24 hrs by TRAP-PCR-ELISA assay. Format: cell-based. In outline:
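Extract was mixed with TRAP reaction mix, incubated 25 °C for 30 min, then 35 PCR cycles (94/50/72 °C). Products detected by anti-DIG-peroxidase ELISA at 490 nm; mean ± SD.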

Chain of Telomerase reverse transcriptase (O14746 whole entry): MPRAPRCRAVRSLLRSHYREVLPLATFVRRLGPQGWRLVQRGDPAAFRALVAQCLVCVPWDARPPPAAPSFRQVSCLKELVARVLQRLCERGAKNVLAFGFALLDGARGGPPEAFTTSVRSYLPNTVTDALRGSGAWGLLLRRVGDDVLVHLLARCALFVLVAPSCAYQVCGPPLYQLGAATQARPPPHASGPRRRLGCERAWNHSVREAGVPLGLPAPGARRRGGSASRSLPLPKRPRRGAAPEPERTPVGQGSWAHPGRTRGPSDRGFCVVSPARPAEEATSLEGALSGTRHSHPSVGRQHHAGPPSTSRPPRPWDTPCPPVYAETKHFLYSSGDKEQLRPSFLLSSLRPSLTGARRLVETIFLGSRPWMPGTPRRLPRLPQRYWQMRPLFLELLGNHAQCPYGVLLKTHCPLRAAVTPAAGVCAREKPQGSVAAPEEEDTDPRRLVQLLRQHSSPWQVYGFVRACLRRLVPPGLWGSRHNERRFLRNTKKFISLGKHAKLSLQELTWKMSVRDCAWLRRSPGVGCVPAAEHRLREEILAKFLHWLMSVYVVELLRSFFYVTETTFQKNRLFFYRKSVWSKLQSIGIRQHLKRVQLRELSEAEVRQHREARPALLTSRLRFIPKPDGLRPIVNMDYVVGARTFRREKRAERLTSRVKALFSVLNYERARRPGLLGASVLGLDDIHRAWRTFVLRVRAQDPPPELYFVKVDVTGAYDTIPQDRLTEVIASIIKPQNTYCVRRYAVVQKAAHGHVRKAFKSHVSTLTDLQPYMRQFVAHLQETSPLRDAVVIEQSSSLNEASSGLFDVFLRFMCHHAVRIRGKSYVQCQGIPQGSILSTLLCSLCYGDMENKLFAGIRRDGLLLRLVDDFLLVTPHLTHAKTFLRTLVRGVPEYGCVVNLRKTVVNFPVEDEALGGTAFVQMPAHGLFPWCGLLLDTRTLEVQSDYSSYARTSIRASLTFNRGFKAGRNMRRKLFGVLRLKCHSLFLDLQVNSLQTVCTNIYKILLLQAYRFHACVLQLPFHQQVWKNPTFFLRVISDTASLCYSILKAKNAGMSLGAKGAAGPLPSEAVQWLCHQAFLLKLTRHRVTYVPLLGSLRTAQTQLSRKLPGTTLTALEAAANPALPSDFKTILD

As for `COc1ccc(C(=O)c2ccccc2Cl)cc1OCC(=O)OC[C@@H]1C=C[C@H](n2cc(C)c(=O)[nH]c2=O)O1`, the IC50 in the test with HeLa came to 45.8 µM; in the test on SMMC-7721, 40.6 µM.

`COc1cc(OC)c(C(=O)c2ccc(OC)c(OCC(=O)OC[C@@H]3C=C[C@H](n4cc(C)c(=O)[nH]c4=O)O3)c2)cc1OC`: the IC50 worked out at 28.6 µM in the test on HeLa, 20.1 µM in the test with SMMC-7721, 28.6 µM in the test with HepG2 and 31.4 µM in the test with SGC-7901.

For `COc1cc(OC)c(C(=O)c2ccc(OC)c(OC(=O)CCC(=O)OC[C@@H]3C=C[C@H](n4cc(C)c(=O)[nH]c4=O)O3)c2)cc1OC`, the IC50 worked out at 2.65 µM in the test on HeLa; 2.86 µM in the test on SMMC-7721; 6.85 µM with HepG2; 2.27 µM in the test on SGC-7901; 6.43 µM in test [1].

Regarding `COc1ccc(C(=O)c2cc(OC)c(OC)c(OC)c2)cc1OCC(=O)OC[C@@H]1C=C[C@H](n2cc(C)c(=O)[nH]c2=O)O1`, the IC50 turned out to be 12.8 µM in the test on HeLa, 21.2 µM in the test on SMMC-7721, 15 µM in the test on HepG2 and 23.4 µM with SGC-7901.

Regarding `COc1ccc(C(=O)c2ccccc2OC)cc1OCC(=O)OC[C@@H]1C=C[C@H](n2cc(C)c(=O)[nH]c2=O)O1`, the IC50 came to 30.2 µM with HeLa and 32.3 µM in the test with SMMC-7721.

With `COc1ccc(C(=O)c2ccc([N+](=O)[O-])cc2)cc1OC(=O)CCC(=O)OC[C@@H]1C=C[C@H](n2cc(C)c(=O)[nH]c2=O)O1`, the IC50 in the test on HeLa was found to be 21.1 µM; with SMMC-7721 it was 30.5 µM; with HepG2, 24 µM; in the test on SGC-7901, 10.2 µM; in test [1], 28.9 µM.
